Experiments:
NONO C145 [1] = target: T1, NONO C145 (Homo sapiens, UniProt Q15233); experiment: Cysteine-directed MS-ABPP, engagement of NONO C145 in 22Rv1 cells; format: binding; details: 1 h
T1 sequence (Q15233 1-471): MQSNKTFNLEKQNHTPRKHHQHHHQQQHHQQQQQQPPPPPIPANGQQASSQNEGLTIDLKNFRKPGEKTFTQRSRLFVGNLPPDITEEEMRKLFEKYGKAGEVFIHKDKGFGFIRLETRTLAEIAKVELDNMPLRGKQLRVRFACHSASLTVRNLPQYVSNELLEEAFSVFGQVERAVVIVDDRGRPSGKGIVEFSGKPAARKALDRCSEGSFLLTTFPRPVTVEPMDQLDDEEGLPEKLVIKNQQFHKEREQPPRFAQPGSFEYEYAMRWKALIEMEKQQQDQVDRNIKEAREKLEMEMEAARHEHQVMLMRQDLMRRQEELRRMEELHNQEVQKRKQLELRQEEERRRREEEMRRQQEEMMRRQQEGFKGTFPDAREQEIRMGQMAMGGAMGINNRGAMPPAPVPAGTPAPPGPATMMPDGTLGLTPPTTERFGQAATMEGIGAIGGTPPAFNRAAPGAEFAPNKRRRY
Outline: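 22Rv1 cells were seeded at 2 × 10^6 per 10-cm plate and grown for 48 h. They were treated in situ with 20 μM test compound or DMSO for 1 h, then analysed by cysteine-directed MS-ABPP. Engagement was taken from the DMSO versus compound reactivity ratio, capped at 10 and 0.1. Values are means of three independent experiments, counting cysteines quantified in at least two.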

AR-FL mRNA = experiment: QuantiGene assay for AR-FL mRNA expression in 22Rv1 cells; format: cell-based; details: Homo sapiens, 22Rv1, 6 h, read-out: IC50 for AR-FL transcript suppression
AR-V7 mRNA = experiment: QuantiGene assay for AR-V7 mRNA expression in 22Rv1 cells; format: cell-based; details: Homo sapiens, 22Rv1, 6 h, read-out: IC50 for AR-V7 transcript suppression
NONO C145 [2] = target: T1, NONO C145; format: binding
Outline: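 HEK293T cells were seeded at 5 × 10^5 overnight and PEI-transfected with FLAG-tagged WT or C145S NONO, or empty vector, for 48 h. Cells were then given test compound or 0.1% DMSO in situ for 2 h, followed by a cysteine-reactive alkyne probe (20 μM, 1 h, 37 °C). Lysates (2 mg ml–1) were click-conjugated to rhodamine/TAMRA-azide and run on SDS-PAGE. The FLAG-NONO band was quantified by in-gel fluorescence. Four independent experiments gave the IC50.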

NONO = target: T2, NONO (Homo sapiens, UniProt Q15233); experiment: Immunofluorescence of NONO nuclear foci in 22Rv1 cells; format: cell-based; details: 20 μM, 1 h to 24 h
T2 sequence (Q15233 1-471): T1 sequence (Q15233 1-471)

22Rv1 cells [3] = experiment: RNA-seq of sgControl 22Rv1 cells; format: cell-based, human; details: 20 μM, 4 h, log2 (fold change) < −0.5, Padj < 0.01, versus (S)-SKBG-1 or DMSO
22Rv1 cells [4] = experiment: Cell growth inhibition assay; format: cell-based, human; details: 22Rv1, 6 d, versus (S)-SKBG-1
Outline: (§1)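 Cells were seeded at 5,000 per well for 16 h. They were then given 0.1% DMSO or test compound in 0.1% DMSO (threefold dilutions from 50 μM, eight concentrations) until DMSO controls were confluent: 6 d for 22Rv1, 5 d for MCF7, 4 d for HeLa and HT1080. CellTiterGlo was added for 30 min at room temperature and luminescence read. Signals were normalized to DMSO, with four replicate wells per concentration. EC50 came from a four-parameter variable-slope fit.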

MCF7 cells = experiment: Cell growth inhibition assay; format: cell-based, human; details: MCF7, 5 days, versus (S)-SKBG-1
Outline: as §1

HeLa cells = experiment: Cell growth inhibition assay; format: cell-based, human; details: 4 days, versus (S)-SKBG-1
Outline: as §1

HT1080 cells = experiment: Cell growth inhibition assay; format: cell-based, human; details: HT1080, 4 days, versus (S)-SKBG-1
Outline: as §1

| engagement of NONO C145 (NONO C145 [1]; 22Rv1 cells, 20 μM) | Structure (SMILES) | IC50 (AR-FL mRNA) | IC50 (AR-V7 mRNA) | IC50 (NONO C145 [2]) | inhibition at 20 µM (NONO C145 [1]; read-out: engagement of NONO C145) | formation of subnuclear foci of NONO (NONO) | number of transcripts substantially and significantly decreased (22Rv1 cells [3]) | cell growth effect (22Rv1 cells [4]) | cell growth effect (MCF7 cells) | cell growth effect (HeLa cells) | cell growth effect (HT1080 cells) |
| --- | --- | --- | --- | --- | --- | --- | --- | --- | --- | --- | --- |
| not by the inactive controls | COc1ccc(CNC(=O)[C@@H]2CN(C(=O)CCl)CCN2S(=O)(=O)c2ccc(OC)cc2)cc1 [(S)-SKBG-1] |  |  |  |  |  |  |  |  |  |  |
|  | COc1ccc(CNC(=O)[C@H]2CN(C(=O)CCl)CCN2S(=O)(=O)c2ccc(OC)cc2)cc1 [(R)-SKBG-1] | 2.7 to 5.5 µM | 2.7 to 5.5 µM | 5.7 µM | > 50% | induced the formation of large subnuclear foci of NONO | ~ 1,000 transcripts | stereoselective cell growth impairment | stereoselective cell growth impairment | stereoselective cell growth impairment | stereoselective cell growth impairment |

— PMC10337234 (Nature chemical biology, 2023)
